Consider seven compounds from ChEMBL document CHEMBL3525967, “In vitro glucuronidation of the antibacterial triclocarban and its oxidative metabolites” (Drug Metab Dispos, 2012).

Data set [1] is described as follows: Drug metabolism in microsomes (unknown origin) assessed as retention time treated with 10 uM triclocarban by LC-UV-MS method. It is filed as ADME, Microsome.
The target of data set [2] is T1, UDP-glucuronosyltransferase 1A9 (Homo sapiens, UniProt O60656).
T1 sequence (O60656 whole entry): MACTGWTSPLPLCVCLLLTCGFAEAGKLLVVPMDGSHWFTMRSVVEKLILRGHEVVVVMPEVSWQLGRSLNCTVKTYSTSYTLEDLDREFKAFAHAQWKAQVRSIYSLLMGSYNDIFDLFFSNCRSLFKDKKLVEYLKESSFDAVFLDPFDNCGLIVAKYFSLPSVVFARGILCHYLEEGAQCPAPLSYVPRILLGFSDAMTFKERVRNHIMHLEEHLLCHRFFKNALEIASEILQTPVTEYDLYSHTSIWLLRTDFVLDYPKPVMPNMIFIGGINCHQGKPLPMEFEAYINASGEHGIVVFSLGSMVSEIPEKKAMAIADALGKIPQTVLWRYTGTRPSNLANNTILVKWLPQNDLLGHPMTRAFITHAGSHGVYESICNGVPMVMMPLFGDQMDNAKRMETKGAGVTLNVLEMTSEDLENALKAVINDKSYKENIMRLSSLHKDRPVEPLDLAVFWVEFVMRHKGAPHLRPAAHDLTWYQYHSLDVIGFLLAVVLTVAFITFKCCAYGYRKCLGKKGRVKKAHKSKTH
Kind of data set: Activity of human UGT1A9 expressed in baculovirus infected insect sf9 cells assessed as enzyme-mediated drug metabolism treated with triclocarban incubated for 5 mins prior to UDPGA addition measured after 30 mins by LC-ESI-MS analysis. The following applies: sf9, 0.5 h. Format: ADME. The essentials: (§1)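 Microsomes or Sf-9 Supersomes (5 µg protein in 200 µL 100 mM potassium phosphate pH 7.4) pre-treated with alamethicin on ice 15 min; substrate 10 µM final (2% DMSO), MgCl2 and saccharolactone 10 mM each; 5 min preincubation at 37 °C, then UDPGA to start. Samples taken at 5, 10, 15, 30 min (or 2, 5, 10, 15 min) into ACN with internal standard; LC-UV-ESI-MS/MS.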

The nature of data set [3]: Drug excretion in human urine assessed as retention time treated with triclocarban by LC-UV-MS method. Format: ADME.
In a further data set the test system is Liver. Kind of data set: Drug level in B6C3F1 mouse liver microsomes treated with triclocarban incubated for 5 mins prior to UDPGA addition measured after 30 mins by LC-UV-ESI-MS/MS analysis. It is filed as ADME. The following applies: 0.5 h. The essentials:
as §1

The test system of data set [4] is Liver microsome. Kind of data set: Drug level in human liver microsomes treated with triclocarban incubated for 5 mins prior to UDPGA addition measured after 30 mins by LC-UV-ESI-MS/MS analysis. The following applies: 0.5 h. It is filed as ADME. The essentials: as §1
A general note: Liver microsomes are vesicles of endoplasmic reticulum, rich in cytochrome P450 enzymes.

Data set [5] can be described thus: Drug level in cynomolgus monkey liver microsomes treated with triclocarban incubated for 5 mins prior to UDPGA addition measured after 30 mins by LC-UV-ESI-MS/MS analysis. The note with it: 0.5 h. It is filed as ADME, Macaca fascicularis. The essentials: as §1
Data set [6] can be described thus: Drug level in human kidney microsomes treated with triclocarban incubated for 5 mins prior to UDPGA addition measured after 30 mins by LC-UV-ESI-MS/MS analysis. The following applies: 0.5 h. Format: ADME. The essentials: as §1
Data set [7] is described as follows: Drug level in Swiss webster mouse urine treated with triclocarban at 5 mg/kg, po by LC-MS analysis. The following applies: in vivo. The arrangement: dose 5 mg/kg, route oral. It is filed as ADME, organism-based. The essentials: (§2)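 TCC given by oral gavage as 1 mg/mL in 20/80 DMSO/PEG400, at 1 mg/kg (rats) or 5 mg/kg (mice). Animals in metabolic cages (mice two per cage, rats singly), blank urine taken 24 h before dosing. Urine collected 0-24 h and 24-48 h and analysed by online-LC-MS.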

A short description of data set [8]: Drug level in Sprague-Dawley rat urine treated with triclocarban at 1 mg/kg, po by LC-MS analysis. It is filed as ADME, organism-based. The arrangement: dose 1 mg/kg, route oral. The note with it: in vivo. The essentials:
as §2

Data set [9] has as its system Liver microsome. Kind of data set: Drug metabolism in Sprague-Dawley rat liver microsomes assessed as retention time treated with 6-hydroxy-triclocarban by LC-UV-MS method in presence of UDPGA. It is filed as ADME.

In the case of `O=C(Nc1ccc(Cl)c(Cl)c1)Nc1ccc(Cl)cc1OS(=O)(=O)O`, the Retention_time in [1] came to 3.46 min.
With `O=C(O)[C@H]1OC(N(C(=O)Nc2ccc(Cl)c(Cl)c2)c2ccc(Cl)cc2)[C@H](O)[C@@H](O)[C@@H]1O` (stereo not given in full), the Drug metabolism result (in data set [2]; in the data set with Liver; in the data set on Liver microsome [4]; in data set [5]; in data set [6]; in data set [7]) was “metabolite_detected” each time. Also, the Retention_time in data set [3] amounted to 2.07 min.
For the compound `O=C(Nc1ccc(Cl)c(Cl)c1)Nc1ccc(Cl)c(OC2O[C@H](C(=O)O)[C@@H](O)[C@H](O)[C@H]2O)c1` (stereo not given in full), the Drug metabolism result in data set [8] and in data set [7] was “metabolite_detected” in each case. Further, the Retention_time with Liver microsome [9] is on record as 2.26 min.
On to `O=C(Nc1ccc(Cl)c(Cl)c1)Nc1ccc(Cl)cc1OC1O[C@H](C(=O)O)[C@@H](O)[C@H](O)[C@H]1O` (stereo not given in full), for which, in [1], the Retention_time was found to be 2.5 min. For the same compound, the Drug metabolism entry in [8] and in data set [7] was “metabolite_detected” throughout.
As to `O=C(O)[C@H]1OC(N(C(=O)Nc2ccc(Cl)cc2)c2ccc(Cl)c(Cl)c2)[C@H](O)[C@@H](O)[C@@H]1O` (stereo not given in full), the Drug metabolism entry (in data set [2]; in the data set with Liver; with Liver microsome [4]; in data set [5]; in data set [6]; in [7]) was “metabolite_detected” each time. Further, the Retention_time in data set [3] worked out at 1.97 min.
With `O=C(Nc1ccc(Cl)cc1)Nc1ccc(Cl)cc1`, the Retention_time in data set [1] was found to be 4.36 min.
With `O=C(Nc1ccc(Cl)cc1)Nc1cc(Cl)c(Cl)cc1OC1O[C@H](C(=O)O)[C@@H](O)[C@H](O)[C@H]1O` (stereo not given in full), the Drug metabolism result in data set [8] and in data set [7] was “metabolite_detected” throughout. The Retention_time in the data set with Liver microsome [9] came to 2.51 min.
